According to paper PMC4823011 (The American journal of clinical nutrition, 2014):
Values joined by “and” are separate entries in the source; they are usually repeats but may differ in a detail not shown here. Equal values may be shown once. Read-outs that look alike come from different tables or passages of the source.

Experiments:
[1] = model parameter; cited from earlier work
[2] = format: in vivo, human; conditions: caplet 855 nmol oral
[3] = format: in vivo, human
Procedure, shortened: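 Given after a ≥4-wk washout as an IV injection in 1.35 mL sterile saline (pH 7.0, 74 μg folate/mL). Blood was drawn from the opposite arm at 15 min, then every 30 min for 4 h. Plasma M+5/M+0 molar ratios were measured by LC-MS/MS. Amounts were converted to nmol/person from baseline microbiological plasma folate, blood volume and packed cell volume. Half-life came from a one-phase exponential fit to the descending plasma curve.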

[4] = Apparent absorption across the colon calculated with one-compartment model; format: in vivo, human
Procedure, shortened: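 Enteric-coated caplet with about 12.6% coating mass gain. The absorbed mass was estimated from plasma labeled 5-methyltetrahydrofolate concentration using a three-equation, one-compartment model of small-intestinal folate absorption. Volume of distribution was taken as 387 mL/kg body weight. t_lag, the time plasma enrichment stayed at baseline, was set at 1 h. Plasma was sampled hourly after pyloric passage until 2000, then at 24 and 48 h.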

[5] = 684 nmol (320 μg) cecal infusion after bowel cleansing; cited from earlier work
[6] = cited from earlier work
[7] = iv 214 nmol, individual subjects A-I

SMILES | Apparent volume of distribution (V) [1] | Detection of [13C5]5-formyltetrahydrofolate (parent) in plasma after caplet ([2]; any subject) | Cmax of [13C5]5-methyltetrahydrofolate in plasma ([2]; individual subjects A-F) | 5-formyltetrahydrofolate Cmax (labeled, plasma) [3, 7] | 5-methyltetrahydrofolate Cmax (labeled metabolite, plasma) [3, 7] | 5-formyltetrahydrofolate Cmax (labeled, plasma) ([3]; iv 214 nmol, mean ± SEM, n = 9) | Plasma enrichment with [13C5]5-formyltetrahydrofolate ([3]; plasma samples collected immediately after iv injection, mean ± SEM) | Apparent absorption across the colon of the 855-nmol dose ([4]; caplet, one-compartment model, mean, excludes 2 subjects without plasma response) | bioavailability ([4]; human, plasma, oral, 855 nmol) | Rate of folate absorption after bolus infusion directly into the cecum [5] | Apparent absorption in the small intestine ([6]; 500-nmol orally administered test dose) | Rate of folate absorption across the small intestine ([6]; oral bolus 421–569 nmol, estimated from published data)
Nc1nc2ncc(CNc3ccc(C(=O)N[C@@H](CCC(=O)O)C(=O)O)cc3)nc2c(=O)[nH]1 [folate] | 387 mL/kg body weight | – | – | – | – | – | – | – | – | – | – | –
Nc1nc2c(c(=O)[nH]1)N(C=O)C(CNc1ccc(C(=O)N[C@@H](CCC(=O)O)C(=O)O)cc1)CN2 (stereo partly drawn) [[^13C5]5-formyltetrahydrofolate, [glutamyl-^13C5]-[6S]-5-formyltetrahydrofolic acid] | – | did not detect | 0.5 nmol and 2.0 nmol and 3.7 nmol and 4.0 nmol and 1.6 nmol | 20.0 nmol and 10.2 nmol and 20.3 nmol and 7.1 nmol and 15.9 nmol and 14.1 nmol and 7.5 nmol and 10.9 nmol and 15.2 nmol | 6.8 nmol and 6.6 nmol and 10.2 nmol and 3.1 nmol and 7.8 nmol and 10.0 nmol and 5.0 nmol and 6.0 nmol and 5.8 nmol | 13.5 ± 1.6 nmol | 11.6 ± 1.5% | 46% and 46.2 ± 16.5% | 34.7 ± 14.3% | 0.6 ± 0.02 nmol/h | 38 ± 6% and 38% | ~ 34 nmol/h
